The values that follow come from ChEMBL document CHEMBL4190332, “Design and Optimization of Benzopiperazines as Potent Inhibitors of BET Bromodomains” (ACS Med Chem Lett, 2017).

Some results are limits rather than exact numbers.

One series relates to MV4-11. Briefly: Growth inhibition of human MV411 cells after 72 hrs by Celltiter-Glo luminescent cell viability assay. Type of series: functional. As to conditions: MV4-11, 72 h. The procedure, abridged: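 Anti-proliferative activity was tested in MV-4-11 cells. Each GI50 is the mean of at least two separate assay runs.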
For orientation: GI50 means the concentration at which growth is held to half of that of the control. Read a high GI50 as lower sensitivity of the cells. For `CC(=O)N1c2ccc(-c3ccc(S(C)(=O)=O)cc3)cc2N(C(=O)OC(C)C)C[C@@H]1C`, the GI50 was determined as 0.35 µM.
In turn, `CCC(=O)N1c2ccc(-c3ccc(S(C)(=O)=O)cc3)cc2N(C(=O)c2ccco2)C[C@@H]1C` displayed a GI50 of 0.55 µM.
The compound `CC(=O)N1c2ccc(-c3ccc(S(C)(=O)=O)cc3)cc2N(C(=O)c2ccco2)C[C@@H]1C` came in with a GI50 of 0.4 µM.
Consider `C[C@H]1CN(C(=O)c2ccco2)c2cc(-c3ccc(S(C)(=O)=O)cc3)ccc2N1C(=O)C1CC1`, for which the 50% growth inhibitory concentration (GI50) is 0.28 µM.
Compound `CC(=O)N1c2ccc(-c3cnn(C4COC4)c3)cc2N(C(=O)C2CC2)C[C@@H]1C` showed a 50% growth inhibitory concentration (GI50) of 0.44 µM.
The compound `CC(=O)N1c2ccc(-c3ccccc3)cc2N(C(=O)c2ccco2)C[C@@H]1C` registered a GI50 of 0.35 µM.
Compound `CC(=O)N1c2ccc(-c3ccc(C(=O)N4CCNCC4)cc3)cc2N(C(=O)C2CC2)C[C@@H]1C` yielded a 50% growth inhibitory concentration (GI50) of 0.12 µM.
`CNC(=O)c1cccc(-c2ccc3c(c2)N(C(=O)c2ccco2)C[C@H](C)N3C(C)=O)c1` came in with a GI50 of 0.77 µM.
For `COC(=O)N1c2ccc(-c3ccc(S(C)(=O)=O)cc3)cc2N(C(=O)c2ccco2)C[C@@H]1C`, it took 0.32 µM to inhibit growth by half (GI50).
Same read-out and setting: the figure for `CC(=O)N1c2ccc(-c3cnn(C4CNC4)c3)cc2N(C(=O)C2CC2)C[C@@H]1C` is 0.27 µM; for `CC(=O)N1c2ccc(-c3cnn(C)c3)cc2N(C(=O)c2ccco2)C[C@@H]1C` it is 0.21 µM; for `CC(=O)N1c2ccc(-c3ccc(N4CCS(=O)(=O)CC4)cc3)cc2N(C(=O)C2CC2)C[C@@H]1C` it is 0.22 µM.
Compound `CC(=O)N1c2ccc(-c3cnn(C(C)C)c3)cc2N(C(=O)C2CC2)C[C@@H]1C` returned a GI50 of 0.58 µM.
Turning to `CC(=O)N1c2ccc(-c3ccc(S(C)(=O)=O)cc3)cc2N(C(=O)C2CC2)C[C@@H]1C`, growth was halved (GI50) at 0.83 µM.

Tested on in the next series: not listed separately
Briefly: Chemical stability of the compound in acid.
Conditions: not given
The format is physicochemical.
On to `CC(=O)N1c2ccc(-c3cnn(C4COC4)c3)cc2N(C(=O)C2CC2)C[C@@H]1C`, for which the Stability entry was “Unstable”.

In a further series the target is T1, Bromodomain-containing protein 4 (Homo sapiens, UniProt O60885). In words: Inhibition of His-epitope tagged BRD4 bromodomain 1 (44 to 168 residues) (unknown origin) using biotinylated K5,8,12,16 tetra-acetylated histone H4 (1 to 20 residues) peptide as substrate measured after 1 hr by Alphascreen assay.
Conditions: not given
The procedure, abridged: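 Binding to the isolated BRD4 first bromodomain was measured by AlphaScreen. Each IC50 is the mean of at least two separate assay runs.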
Background: Alpha assays give light when donor and acceptor beads are brought close together.
As usually defined, the IC50 is the concentration that gives 50% inhibition. Compound `CC(=O)N1c2ccc(-c3ccc(S(C)(=O)=O)cc3)cc2N(C(=O)OC(C)C)C[C@@H]1C` returned an IC50 of 0.26 µM.
Still for that read-out and setting: the result for `CCC(=O)N1c2ccc(-c3ccc(S(C)(=O)=O)cc3)cc2N(C(=O)c2ccco2)C[C@@H]1C` reads 1.4 µM.
With `CC(=O)N1c2ccccc2N(C(=O)c2ccco2)C[C@@H]1C`, the half-maximal inhibitory concentration (IC50) is 14 µM.
`C[C@H]1CN(C(=O)c2ccco2)c2cc(-c3ccc(S(C)(=O)=O)cc3)ccc2N1C=O` had a concentration for half-maximal inhibition (IC50) of over 25 µM.
On the same count and under the same terms, the result for `CC(=O)N1c2ccc(-c3ccc(S(C)(=O)=O)cc3)cc2N(C(=O)c2ccco2)C[C@@H]1C` reads 1.6 µM; that for `C[C@H]1CN(C(=O)c2ccco2)c2cc(-c3ccc(S(C)(=O)=O)cc3)ccc2N1C(=O)C1CC1`, 0.76 µM.
In turn, `CC(=O)N1c2ccc(-c3cnn(C4COC4)c3)cc2N(C(=O)C2CC2)C[C@@H]1C` displayed a 50% inhibitory concentration (IC50) of 0.37 µM.
For the compound `CC(=O)N1c2ccc(-c3ccccc3)cc2N(C(=O)c2ccco2)C[C@@H]1C`, the concentration for half-maximal inhibition (IC50) was found to be 1.6 µM.
On the same count and under the same terms, the figure for `CC(=O)N1c2ccc(-c3ccc(C(=O)N4CCNCC4)cc3)cc2N(C(=O)C2CC2)C[C@@H]1C` is 0.38 µM; for `CNC(=O)c1cccc(-c2ccc3c(c2)N(C(=O)c2ccco2)C[C@H](C)N3C(C)=O)c1` it is 0.79 µM; for `CC(=O)N1c2ccccc2N(C(=O)C2CCCC2)C[C@@H]1C` it is 43 µM.
The same measure, in the same setting: the figure for `CC(=O)N1c2ccccc2N(C(=O)CC(C)C)C[C@@H]1C` is over 50 µM; for `COC(=O)N1c2ccc(-c3ccc(S(C)(=O)=O)cc3)cc2N(C(=O)c2ccco2)C[C@@H]1C` it is 0.65 µM.
The same measure, in the same setting: the result for `CC(=O)N1c2ccc(-c3cnn(C4CNC4)c3)cc2N(C(=O)C2CC2)C[C@@H]1C` reads 0.06 µM; that for `CC(=O)N1c2ccc(-c3cnn(C)c3)cc2N(C(=O)c2ccco2)C[C@@H]1C`, 0.38 µM.
As to `CC(=O)N1c2ccccc2N(C(=O)c2ccccc2)C[C@@H]1C`, the IC50 was over 50 µM.
For the compound `CC(=O)N1c2ccc(-c3ccc(N4CCS(=O)(=O)CC4)cc3)cc2N(C(=O)C2CC2)C[C@@H]1C`, it took 0.1 µM to reach half-maximal inhibition (IC50).
As to `CC(=O)N1c2ccc(-c3cnn(C(C)C)c3)cc2N(C(=O)C2CC2)C[C@@H]1C`, half-maximal inhibition (IC50) was put at 0.42 µM.
Regarding `CC(=O)N1c2ccc(-c3ccc(S(C)(=O)=O)cc3)cc2N(C(=O)C2CC2)C[C@@H]1C`, inhibition was half-maximal at 1.7 µM (IC50).

Tested on in another series: not listed separately
In words: Stability in mouse liver microsomes assessed as parent compound remaining after 30 mins. The format is ADME, microsome. As to conditions: read-out: Stability. The procedure, abridged: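 Compound was incubated with mouse liver microsomes for 30 minutes. The read-out was the percent of compound remaining.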
Background: Liver microsomes are vesicles of endoplasmic reticulum, rich in cytochrome P450 enzymes.
For the compound `CC(=O)N1c2ccc(-c3ccc(S(C)(=O)=O)cc3)cc2N(C(=O)OC(C)C)C[C@@H]1C`, the remaining at 0.5 h came to 99%.
For the compound `CCC(=O)N1c2ccc(-c3ccc(S(C)(=O)=O)cc3)cc2N(C(=O)c2ccco2)C[C@@H]1C`, the remaining at 0.5 h was 11%.
Consider `C[C@H]1CN(C(=O)c2ccco2)c2cc(-c3ccc(S(C)(=O)=O)cc3)ccc2N1C(=O)C1CC1`, for which the remaining at 0.5 h stood at 19%.
For the compound `CC(=O)N1c2ccc(-c3cnn(C4COC4)c3)cc2N(C(=O)C2CC2)C[C@@H]1C`, the remaining at 0.5 h came out at 100%.
Still for that read-out and setting: the result for `CC(=O)N1c2ccc(-c3ccc(C(=O)N4CCNCC4)cc3)cc2N(C(=O)C2CC2)C[C@@H]1C` reads 100%.
For `COC(=O)N1c2ccc(-c3ccc(S(C)(=O)=O)cc3)cc2N(C(=O)c2ccco2)C[C@@H]1C`, the remaining at 0.5 h came out at 14%.
On to `CC(=O)N1c2ccc(-c3cnn(C4CNC4)c3)cc2N(C(=O)C2CC2)C[C@@H]1C`, for which the remaining at 0.5 h was found to be 100%.
Still for that read-out and setting: the figure for `CC(=O)N1c2ccc(-c3ccc(N4CCS(=O)(=O)CC4)cc3)cc2N(C(=O)C2CC2)C[C@@H]1C` is 95%; for `CC(=O)N1c2ccc(-c3cnn(C(C)C)c3)cc2N(C(=O)C2CC2)C[C@@H]1C` it is 24%.
For `CC(=O)N1c2ccc(-c3ccc(S(C)(=O)=O)cc3)cc2N(C(=O)C2CC2)C[C@@H]1C`, the remaining at 0.5 h amounted to 100%.

Tested on in a further series: not listed separately
In words: Half life in mouse plasma. Type of series: ADME, cell-free.
Conditions: not given
In a few lines: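 Compound stability in mouse plasma, expressed as a half-life.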
Usually half-life stands for the time needed for the level to fall by half in the phase considered. The low end stands for rapid decline, the high end for slow decline. The compound `CC(=O)N1c2ccc(-c3ccc(S(C)(=O)=O)cc3)cc2N(C(=O)OC(C)C)C[C@@H]1C` had a half-life of 6 min.
For `CCC(=O)N1c2ccc(-c3ccc(S(C)(=O)=O)cc3)cc2N(C(=O)c2ccco2)C[C@@H]1C`, the half-life turned out to be 18 min.
Compound `C[C@H]1CN(C(=O)c2ccco2)c2cc(-c3ccc(S(C)(=O)=O)cc3)ccc2N1C(=O)C1CC1` came in with a half-life of over 24 min.
On the same count and under the same terms, the figure for `CC(=O)N1c2ccc(-c3cnn(C4COC4)c3)cc2N(C(=O)C2CC2)C[C@@H]1C` is over 24 min.
With `CC(=O)N1c2ccc(-c3ccc(C(=O)N4CCNCC4)cc3)cc2N(C(=O)C2CC2)C[C@@H]1C`, the half-life stood at 3 min.
Still for that read-out and setting: the result for `COC(=O)N1c2ccc(-c3ccc(S(C)(=O)=O)cc3)cc2N(C(=O)c2ccco2)C[C@@H]1C` reads 22 min; that for `CC(=O)N1c2ccc(-c3cnn(C4CNC4)c3)cc2N(C(=O)C2CC2)C[C@@H]1C`, over 24 min.
In turn, `CC(=O)N1c2ccc(-c3ccc(N4CCS(=O)(=O)CC4)cc3)cc2N(C(=O)C2CC2)C[C@@H]1C` returned a half-life of over 24 min.
Still for that read-out and setting: the figure for `CC(=O)N1c2ccc(-c3ccc(S(C)(=O)=O)cc3)cc2N(C(=O)C2CC2)C[C@@H]1C` is over 24 min.

Tested on in another series: not listed separately
In words: Toxicity in po dosed athymic Hsd:Foxn1nu mouse administered twice daily for 5 days. Type of series: organism-based. As to conditions: in vivo. In a few lines:
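Tolerability study in athymic nude mice given repeat oral doses twice daily for five days. The value reported is the estimated maximum tolerated dose.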
Compound `CC(=O)N1c2ccc(-c3ccc(N4CCS(=O)(=O)CC4)cc3)cc2N(C(=O)C2CC2)C[C@@H]1C` came in with an MTD at 120 h of 12.5 mg/kg.

The target in another series is T1, Bromodomain-containing protein 4. Briefly: Inhibition of BRD4 in human MV411 cells assessed as reduction in MYC mRNA expression. Type of series: cell-based.
Conditions: not given
As for `CC(=O)N1c2ccc(-c3ccc(N4CCS(=O)(=O)CC4)cc3)cc2N(C(=O)C2CC2)C[C@@H]1C`, the IC50 worked out at 0.46 µM.

For a further series, the system named is Mus musculus. In words: Reduction in MYC mRNA level in tumor of athymic Hsd:Foxn1nu mouse xenografted with human MV411 cells at 12.5 mg/kg, po administered as single dose measured after 4 hrs by qRT-PCR analysis relative to control. Type of series: functional.
Conditions: not given
The procedure, abridged: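 Athymic nude mice bearing MV-4-11 xenografts received a single oral dose of 12.5 mg/kg. Tumor MYC levels were compared with those of vehicle-treated mice.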
In general terms: Xenograft models place foreign cells or tissue in a host animal.
Consider `CC(=O)N1c2ccc(-c3ccc(N4CCS(=O)(=O)CC4)cc3)cc2N(C(=O)C2CC2)C[C@@H]1C`, for which the “fold change (FC)” value is 0.2.

A further series relates to MV4-11. In words: Antitumor activity against human MV411 cells xenografted in athymic Hsd:Foxn1nu mouse assessed as tumor growth inhibition at 12.5 mg/kg, po administered twice daily for 20 days measured weekly twice during compound dosing relative to control. Type of series: functional. Particulars: MV4-11, po, 480 h, read-out: TGI.
In the case of `CC(=O)N1c2ccc(-c3ccc(N4CCS(=O)(=O)CC4)cc3)cc2N(C(=O)C2CC2)C[C@@H]1C`, the inhibition in vivo at 12.5 mg/kg is 100%.

Tested on in the next series: not listed separately
Briefly: Drug uptake in po dosed mouse plasma. As to conditions: in vivo. The format is ADME, organism-based.
With `CC(=O)N1c2ccc(-c3cnn(C4CNC4)c3)cc2N(C(=O)C2CC2)C[C@@H]1C`, the Drug uptake entry is given as “Not Active”.

Tested on in the next series: not listed separately
Briefly: Drug uptake in athymic Hsd:Foxn1nu mouse plasma assessed as unbound fraction at 5 mg/kg, po administered as single dose by mass spectrometric analysis. The format is ADME, organism-based. Particulars: in vivo.
For `CC(=O)N1c2ccc(-c3ccc(N4CCS(=O)(=O)CC4)cc3)cc2N(C(=O)C2CC2)C[C@@H]1C`, the “Drug uptake(free)” value is “Not Active”.
